# Data from ChEMBL document CHEMBL1125836, “Disubstituted tetrahydrofurans and dioxolanes and PAF antagonists” (J Med Chem, 1991).
# Several values for one entry are separate records, joined by “and”; a condition that tells them apart may be missing. Identical values can stand only once.
# Species on record: Rattus norvegicus
# Test: Activity expressed as the dose required to reduce the lowering of the arterial blood pressure caused by PAF by 50%.
# Assay type: functional
# Details: Artery, read-out: ID50 (the source's name)
# Method in brief: (§1)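 Male Sprague-Dawley rats (180–220 g) anesthetized with sodium pentobarbital (50 mg/kg ip). Carotid arterial pressure was recorded. Compound was given iv in saline (1 mL/kg) via femoral vein 3 min before PAF (0.5 μg/kg iv); vehicle controls.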
row,SMILES,ED50
1,CCCCCCCCCCCCCCCCCC1OCC(COCCCCCCCC[n+]2ccsc2)O1.Cc1ccc(S(=O)(=O)[O-])cc1 (stereo not given),> 5 mg/kg
2,CCCCCCCCCCCCCCC1COC(COC(=O)CCCCC[n+]2ccsc2)C1.Cc1ccc(S(=O)(=O)[O-])cc1 (stereo not given),> 5 mg/kg
3,CC1OCC(COC(=O)CCCCC[n+]2ccsc2)O1.Cc1ccc(S(=O)(=O)[O-])cc1 (stereo not given),> 5 mg/kg

# Target: Platelet-activating factor receptor (Rattus norvegicus) (UniProt P46002)
# Test: Activity expressed as the dose required to reduce the lowering of the arterial blood pressure caused by PAF by 50%
# Assay type: functional
# Details: Artery
# Method in brief: as §1
# Sequence of Platelet-activating factor receptor (Rattus norvegicus) (P46002 whole entry): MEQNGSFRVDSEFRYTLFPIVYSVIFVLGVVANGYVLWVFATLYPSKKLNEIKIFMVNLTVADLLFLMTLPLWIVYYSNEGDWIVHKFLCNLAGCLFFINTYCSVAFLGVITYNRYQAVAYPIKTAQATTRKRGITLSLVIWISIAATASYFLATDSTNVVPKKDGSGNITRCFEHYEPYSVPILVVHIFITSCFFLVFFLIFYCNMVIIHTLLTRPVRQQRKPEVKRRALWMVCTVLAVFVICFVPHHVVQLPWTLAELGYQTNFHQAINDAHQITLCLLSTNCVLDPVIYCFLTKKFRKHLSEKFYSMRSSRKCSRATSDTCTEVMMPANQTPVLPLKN
row,SMILES,ID50
1,CCCCCCCCCCCCCCCCCC1OCC(COC(=O)CCCCC[n+]2ccsc2)O1 (stereo not given),0.88 mg/kg
2,CCCCCCCCCCCCCCCCCC1OCC(COP(=O)([O-])OCC[N+](C)(C)C)O1 (stereo not given),> 5 mg/kg
3,CCCCCCCCCCCCCCCCCCOCC1COC(COC(=O)NCc2cc[n+](CC)cc2)C1 (stereo not given),> 5 mg/kg
4,CCCCCCCCCCCCCCCCOCC1COC(COC(=O)N(CCc2cccc[n+]2CC)C(C)=O)C1 (stereo not given),> 5 mg/kg
5,CCCCCCCCCCCCCCC1COC(COCCCCCCC[n+]2ccsc2)C1 (stereo not given),1.5 mg/kg
6,CCCCCCCCCCCCCCCCOCC1COC(COC(=O)N(Cc2cccc[n+]2CC)C(C)=O)O1 (stereo not given),0.057 mg/kg and 0.029 mg/kg
7,CCCCCCCCCCCCCCCCCC1OCC(COCCCCCC[N+](C)(C)C)O1 (stereo not given),> 5 mg/kg
8,CCCCCCCCCCCCCC1OCC(COC(=O)CCCCC[n+]2ccsc2)O1 (stereo not given),> 5 mg/kg
9,CCCCCCCCCCCCCCC1COC(COCCCCCCCC[n+]2ccsc2)C1 (stereo not given),2.3 mg/kg
10,CCCCCCCCCCCCCCCCOCC1OCC(COC(=O)CCCCC[n+]2ccsc2)O1 (stereo not given),1.1 mg/kg
11,CCCCCCCCCCCCCCCCOCC1COC(COC(=O)N(C(C)=O)c2cc[n+](CC)cc2)C1 (stereo not given),> 5 mg/kg
12,CCCCCCCCCCCCCCOCC1COC(COC(=O)N(Cc2cccc[n+]2CC)C(C)=O)C1 (stereo not given),0.087 mg/kg
13,CCCCCCCCCCCCCCOCC1COC(COC(=O)N(Cc2cccc[n+]2CC)C(C)=O)O1 (stereo not given),0.2 mg/kg
14,CCCCCCCCCCCCCCCCOCC1COC(COC(=O)N(Cc2cccc[n+]2C)C(C)=O)C1 (stereo not given),0.24 mg/kg
15,CCCCCCCCCCCCCCC1COC(COCCCC[n+]2ccsc2)C1 (stereo not given),> 5 mg/kg
16,CCCCCCCCCCCCCCCCCCOCC1COC(COC(=O)N(Cc2cc[n+](CC)cc2)C(C)=O)C1 (stereo not given),1.6 mg/kg
17,CCCCCCCCCCCCCCCCCC1CC(COC(=O)N(Cc2cccc[n+]2CC)C(C)=O)CO1 (stereo not given),0.052 mg/kg
18,CCCCCCCCCCCCCCCCOCC1COC(COCCCCCC[n+]2ccsc2)C1 (stereo not given),1.2 mg/kg
19,CCCCCCCCCCCCCCC1COC(COC(=O)N(Cc2cccc[n+]2CC)C(C)=O)C1 (stereo not given),0.24 mg/kg
20,CCCCCCCCCCCCCCCCCCOCC1COC(COC(=O)CCCCC[n+]2ccsc2)C1 (stereo not given),2.4 mg/kg
21,CCCCCCCCCCCCCCC1COC(COCCCCCC[n+]2cccc3ccccc32)C1 (stereo not given),3 mg/kg
22,CCCCCCCCCCCCCCCCCCOCC1OCC(COC(=O)N(Cc2cccc[n+]2CC)C(C)=O)O1 (stereo not given),0.041 mg/kg
23,CCCCCCCCCCCCCCCC1CCC(COC(=O)N(Cc2cccc[n+]2CC)C(C)=O)O1 (stereo not given),0.15 mg/kg
24,CCCCCCCCCCCCCCCCCCC1COC(COC(=O)N(Cc2cccc[n+]2CC)C(C)=O)C1 (stereo not given),0.23 mg/kg

row,SMILES,ID50
1,CCCCCCCCCCCCCCCCOCC1CCC(COC(=O)N(Cc2cccc[n+]2CC)C(C)=O)O1 (stereo not given),0.036 mg/kg
2,CCCCCCCCCCCCCCC1COC(COP(=O)([O-])OCC[N+](C)(C)C)C1 (stereo not given),> 5 mg/kg
3,CCCCCCCCCCCCCCCCCCNC(=O)OCC(COC(=O)N(Cc1cccc[n+]1CC)C(C)=O)OC (stereo not given),0.0078 mg/kg and 0.011 mg/kg
4,CCCCCCCCCCCCCCCCOCC1OCC(COC(=O)N(Cc2cccc[n+]2CC)C(C)=O)O1 (stereo not given),0.024 mg/kg
5,CCCCCCCCCCCCCCCCCC1OCC(COCCCCCC[n+]2ccsc2)O1 (stereo not given),1.3 mg/kg
6,CCCCCCCCCCCCCCCCCC1COC(COC(=O)N(Cc2cccc[n+]2CC)C(C)=O)O1 (stereo not given),0.074 mg/kg
7,CCCCCCCCCCCCCCCCCC1CCC(COC(=O)N(Cc2cccc[n+]2CC)C(C)=O)O1 (stereo not given),0.15 mg/kg
8,CCCCCCCCCCCCCCC1COC(COCCCCCC[N+](C)(C)C)C1 (stereo not given),> 5 mg/kg
9,CCCCCCCCCCCCCCCCOCC1COC(COC(=O)N(Cc2cccc[n+]2CC)C(=O)OCC)C1 (stereo not given),0.035 mg/kg
10,CCCCCCCCCCCCCCCNC(=O)OCC1CC(COC(=O)N(Cc2cccc[n+]2CC)C(C)=O)CO1 (stereo in doubt; form 1),0.057 mg/kg
11,CCCCCCCCCCCCCCCCCCOCC1CC(COC(=O)CCCCC[n+]2ccsc2)CO1 (stereo not given),1.1 mg/kg
12,CCCCCCCCCCCCOCC1COC(COCCCCCCC[n+]2ccsc2)C1 (stereo not given),3.7 mg/kg
13,CCCCCCCCCCCCCCCCOCC1COC(COC(=O)CCCCC[n+]2ccsc2)C1 (stereo not given),1.7 mg/kg
14,CCCCCCCCCCCCCCCCCCOCC1COC(COC(=O)Nc2cc[n+](CC)cc2)C1 (stereo not given),> 5 mg/kg
15,CCCCCCCCCCCCCCCNC(=O)OCC1CC(COC(=O)N(Cc2cccc[n+]2CC)C(C)=O)CO1 (stereo in doubt; form 2),0.042 mg/kg
16,CCCCCCCCCCCCCCCCOCC1COC(COC(=O)N(C(C)=O)c2ccc[n+](CC)c2)C1 (stereo not given),0.13 mg/kg
17,CCCCCCCCCCCCCCCNC(=O)OCC1COC(COC(=O)N(Cc2cccc[n+]2CC)C(C)=O)C1 (stereo not given),0.067 mg/kg and 0.033 mg/kg
18,CCCCCCCCCCCCCCCCOCC1CC(COC(=O)N(Cc2cccc[n+]2CC)C(C)=O)CO1 (stereo not given),0.027 mg/kg and 0.02 mg/kg
19,CCCCCCCCCCCCCCC1COC(COCCCCCC[n+]2ccsc2)C1 (stereo in doubt; form 1),2.5 mg/kg
20,CCCCCCCCCCCCCCC1COC(COP(=O)([O-])OCC[n+]2ccccc2)C1 (stereo not given),> 5 mg/kg
21,CCCCCCCCCCCCCCC1COC(COCCCCCC[n+]2ccsc2)C1 (stereo in doubt; form 2),2.9 mg/kg
22,CCCCCCCCCCCCCCCC1OCC(COC(=O)CCCCC[n+]2ccsc2)O1 (stereo not given),0.86 mg/kg
23,CCCCCCCCCCCCCCOCC1COC(COCCCCCCC[n+]2ccsc2)C1 (stereo not given),1.4 mg/kg
24,CCCCCCCCCCCCCCCCOCC1COC(COC(=O)N(Cc2ccccn2)C(C)=O)C1 (stereo not given),> 5 mg/kg

row,SMILES,ID50
1,CCCCCCCCCCCCCCCCCC1OCC(COP(=O)([O-])OCC[n+]2ccccc2)O1 (stereo not given),> 5 mg/kg
2,CCCCCCCCCCCCCCCC1CCC(COCCCCCC[n+]2ccsc2)O1 (stereo not given),2 mg/kg
3,CCCCCCCCCCCCCCOCC1COC(COCCCCCC[n+]2ccsc2)C1 (stereo not given),3.1 mg/kg
4,CCCCCCCCCCCCCCCCCCOCC1CC(COCCCCC[n+]2ccsc2)CO1 (stereo not given),2.5 mg/kg
5,CCCCCCCCCCCCCCCCCCCC1OCC(COC(=O)CCCCC[n+]2ccsc2)O1 (stereo not given),5.1 mg/kg
6,CCCCCCCCCCCCCCCCC1COC(COCCCCCCC[n+]2ccsc2)C1 (stereo not given),2 mg/kg
7,CCCCCCCCCCCCCCCCOCC1CC(COCCCCCC[n+]2ccsc2)CO1 (stereo not given),1.8 mg/kg
8,CCCCCCCCCCCCCCCCOCC1COC(COC(=O)N(Cc2cccc[n+]2CC)C(C)=O)C1 (stereo not given),0.044 mg/kg and 0.035 mg/kg
9,CCCCCCCCCCCCCCCCOCC1OCC(COCCCCCC[n+]2ccsc2)O1 (stereo not given),1.8 mg/kg
10,CCCCCCCCCCCCCCCCCC1OCC(COCCCCCC[n+]2cccc3ccccc32)O1 (stereo not given),3.8 mg/kg
11,CCCCCCCCCCCCCCCCOCC1COC(COC(=O)NCCc2cccc[n+]2CC)C1 (stereo not given),> 5 mg/kg
12,CCCCCCCCCCCCCCCCCCOCC1COC(COC(=O)N(Cc2cccc[n+]2CC)C(C)=O)O1 (stereo not given),0.017 mg/kg
13,CCCCCCCCCCCCCCCCCC1OCC(COCCCCCC[n+]2cscc2C)O1 (stereo not given),3.1 mg/kg
14,CCCCCCCCCCCCCCCCCCOCC1COC(COC(=O)N(Cc2cccc[n+]2CC)C(C)=O)C1 (stereo not given),0.035 mg/kg
15,CCCCCCCCCCCCCCCCCCOCC1COC(COC(=O)N(Cc2ccc[n+](CC)c2)C(C)=O)C1 (stereo not given),> 5 mg/kg
16,CCCCCCCCCCCCCCCCOCC1COC(COC(=O)NCc2cccc[n+]2CC)C1 (stereo not given),> 5 mg/kg
17,CCCCCCCCCCCCCCCCCC1OCC(COCCCCCC[N+]2(C)CCOCC2)O1 (stereo not given),> 5 mg/kg
18,CCCCCCCCCCCCCCCNC(=O)OCC1CC(COC(=O)N(Cc2cccc[n+]2CC)C(C)=O)CO1 (stereo not given),0.049 mg/kg
19,CCCCCCCCCCCCCCCCOCC1OCC(COCCCC[n+]2ccsc2)O1 (stereo not given),2.7 mg/kg
20,CCCCCCCCCCCCCCCC1CCC(COC(=O)CCCCC[n+]2ccsc2)O1 (stereo not given),1.2 mg/kg
21,CCCCCCCCCCCCCCCCCC1OCC(COCCCC[n+]2ccsc2)O1 (stereo not given),> 5 mg/kg
22,CCCCCCCCCCCCCCCCCCOCC1CC(COCCCCCCC[n+]2ccsc2)CO1 (stereo not given),2.1 mg/kg
23,CCCCCCCCCCCCCCCCCC1OCC(COCCCCCC[n+]2ccccc2)O1 (stereo not given),> 5 mg/kg
24,CCCCCCCCCCCCCCCCCC1OCC(COC(=O)N(Cc2cccc[n+]2CC)C(C)=O)O1 (stereo not given),0.24 mg/kg
